This is a sample that favours compounds with a hit; in the whole collection about 1.7% have one here.
IDE inh = cellular human IDE inhibition; inhibition, % at 5.59 µM; AID 434962; P14735; 320,000 tested, 0.41% active; HEK cells, FAbetaB cleavage, fluorescence polarization;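 active means percent inhibition above the average of all tested compounds plus 3 SD, set per screening campaign, cut at about 16% in these data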;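 further: IDE supplied by intact live HEK cells; FP after avidin binding of uncleaved biotin substrate so inhibition keeps polarization high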
CSN deneddyl inh = CSN deneddylation inhibition; Q92905; Purified CSN, SCF-Nedd8-OG deneddylation, fluorescence polarization; inhibition, % at 12.5 µM; 360,000 tested, 0.38% active; AID 651999;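 active means pattern-corrected inhibition above about 35%, with an unprinted fluorescence ratio check between 0.5 and 1.5, limit read from the data, passing the limit was not always enough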
Target sequence (Q92905 whole entry, looked up, one chain of several): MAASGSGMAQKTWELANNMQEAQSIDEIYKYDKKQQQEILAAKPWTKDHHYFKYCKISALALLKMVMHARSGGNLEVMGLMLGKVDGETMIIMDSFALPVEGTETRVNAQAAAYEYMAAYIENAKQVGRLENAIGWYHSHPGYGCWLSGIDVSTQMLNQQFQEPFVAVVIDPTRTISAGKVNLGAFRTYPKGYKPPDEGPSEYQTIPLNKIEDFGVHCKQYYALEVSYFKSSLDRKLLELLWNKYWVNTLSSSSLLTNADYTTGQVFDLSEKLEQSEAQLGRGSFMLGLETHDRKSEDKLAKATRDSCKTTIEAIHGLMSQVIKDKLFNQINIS
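assay system = purified human Csn5 enzyme expressed in HEK293T cells | amount = 0.24 nM enzyme | buffer or medium = Tris/NaCl/DTT buffer, pH 7.5 | reagent = 10 nM SCFSkp2-Nedd8OG | compound = one concentration, 12.5 µM, 0.25% DMSO | times = 90 min reaction at room temperature | signal = FP | read-out basis = % inhibition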
HNF4A DNA FP = change in binding of human HNF4 alpha to DNA. 360,000 tested, 0.3% active. activity change, % at 10 µM. P41235. HNF4a-FITC DNA binding, fluorescence polarization, 1 h; in the data active means activity change above about 30%, passing the limit was not always enough
TPT1 inh = C. albicans TPT1 enzyme inhibition; recombinant caTPT1, FP RNA substrate dephosphorylation; inhibition, % at 5 µM; 300,000 tested, 0.81% active; AID 1962;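 active means inhibition above the mean of all tested compounds plus 3 SD, set per screening campaign, cut at about 24% in these data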
Tb MetRS inh = blocks T. brucei methionyl-tRNA synthetase activity; 360,000 tested, 0.4% active; purified T. brucei MetRS, ATP depletion, Kinase-Glo luminescence; inhibition, % at 11.9 µM;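 active means inhibition above a per-plate cutoff of the control wells' mean inhibition plus 3 SD, cut at about 5.5% in these data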
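Material – parasite MetRS enzyme · Medium – HEPES-MgCl2-KCl buffer plus DTT, spermine, BSA, pyrophosphatase · Reagent – ATP, methionine and E. coli bulk tRNA substrates · Times – 15 min enzyme-compound preincubation, 2 h reaction, 10 min detection, 25 °C · Measured by – luminescence of leftover ATP · Evaluation – percent inhibition relative to median high and low control wells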
IDE act = activators of human insulin-degrading enzyme in cells; HEK cells, FAbeta-B cleavage, fluorescence polarization; 0% vehicle, 100% cell-free pure enzyme wells; activation, % at 5.96 µM; 340,000 tested, 0.073% active; AID 493087;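 active means activation above the mean of all tested compounds plus 3 SD, set per screening campaign, cut at about 17% in these data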
Tb MetRS conf = confirmation of Trypanosoma brucei MetRS inhibitors. shares compounds with Tb MetRS inh. T. brucei MetRS enzyme, luminescence (ATP depletion). inhibition, % at 11.9 µM. 1,400 tested, 93% active; in the data active means inhibition above about 7%
Jurkat tox = Jurkat T cell cytotoxicity for MetRS hits; shares compounds with Tb MetRS inh; Jurkat cells viability, ATP luminescence; inhibition, % at 8.3 µM; 1,400 tested, 12% active; in the data active means inhibition above about 15%
Tb MetRS inh FP = inhibits T. brucei methionyl tRNA synthetase in orthogonal FP test; purified T. brucei MetRS, fluorescence polarization; shares compounds with Tb MetRS inh; inhibition, % at 11.9 µM; 1,400 tested, 44% active; AID 651607; in the data active means inhibition above about 17%
A number is an active result; – = inactive; · = not tested or not shown.

SMILES	IDE inh	CSN deneddyl inh	HNF4A DNA FP	TPT1 inh	Tb MetRS inh	IDE act	Tb MetRS conf	Jurkat tox	Tb MetRS inh FP
O=C(CCC(=O)Nc1ccccc1Cl)N/N=C/c1c[nH]c2ccccc12	–	–	–	–	8.0	–	16	–	–
Cc1ccc(NC(=O)CN(C)C(=O)COC(=O)C2=COCCO2)cc1	–	–	–	–	–	–	·	·	·
Clc1ccc(CCNc2ncnc3nc[nH]c23)cc1	–	–	–	–	11	–	17	27	–
O=C(c1ccc(CS(=O)c2ccc(F)cc2)o1)N1CCN(C2CCCCC2)CC1 (stereo not given)	–	–	–	–	–	–	·	·	·
C=CCN1C(=O)C(CC(=O)Nc2ccc(OCCC)cc2)N(CCCN2CCN(Cc3ccccc3)CC2)C1=S (stereo not given)	–	–	–	–	–	–	·	·	·
Cc1[nH]c2ccccc2c1C(=O)C(=O)NCc1ccncc1	–	–	–	–	–	–	·	·	·
Cc1cc(Oc2ccc(N)cn2)cc(C)c1Cl	–	–	–	–	–	–	·	·	·
CCCNC(=O)C1(C)CCCN(C(=O)c2cc3ccccc3s2)C1 (stereo not given)	·	–	–	·	–	·	·	·	·
NC(=O)c1ccc(NC(=O)COC(=O)CC2Sc3ccccc3NC2=O)cc1 (stereo not given)	–	–	–	·	–	–	·	·	·
Cc1ccc([C@@H]2CC(=O)[C@@H]3CN(S(=O)(=O)c4ccc(C)cc4)[C@H](c4ccc(Cl)cc4)C[C@@H]3N2S(=O)(=O)c2ccc(C)cc2)cc1	·	–	–	·	–	·	·	·	·
C[C@]12c3[nH]c4cc(-c5ccco5)ccc4c3CCN1C(=O)[C@@H](CC(=O)NCc1ccco1)C[C@@H]2C(=O)N1CCOCC1	·	–	–	·	–	–	·	·	·
Cc1ccc(CNC(=O)CSc2nnc3c(n2)[nH]c2ccccc23)cc1	–	–	–	–	16.4	–	68.6	–	45.4
O=C(Nc1ccc(C(=O)O)cc1)/C(=C\C=C\c1ccccc1)NC(=O)c1cccc(Br)c1	–	–	–	–	11.7	–	20.3	–	23.4
O=C(NCCc1nc2ccccc2[nH]1)/C(=C/c1ccc2c(c1)OCO2)NC(=O)c1ccccc1	–	–	–	–	6.4	–	9.6	–	–
COc1cc2ccc(C(=O)O)cc2cc1OC	·	–	–	·	–	·	·	·	·
CC1(C(=O)NCc2cccc(Cl)c2)Cc2c(-c3ccc4c(c3)OCO4)ccnc2O1 (stereo not given)	·	–	–	·	–	·	·	·	·
N#Cc1c(NC(=O)CSc2ncccn2)oc(-c2ccccc2)c1-c1ccccc1	–	–	–	–	–	–	·	·	·
CCc1c(O)nc(SCC(=O)Nc2ccc(Br)cc2)n(-c2ccc(C)cc2)c1=O	–	–	–	–	6.4	–	22.1	–	–
CCc1cccc(NC(=O)Cn2c(=O)oc3cc(S(=O)(=O)N4CCOCC4)ccc32)c1	–	–	–	–	7.0	–	12	–	–
COc1cc(-c2nc(-c3ccccc3)c(-c3ccc(F)cc3)[nH]2)cc2c1OCO2	–	–	–	–	–	–	·	·	·
Clc1ccc2nc(COc3ccccc3)[nH]c2c1	–	–	–	–	12	–	24	51	21
CCC[C@H]1CN(c2ccc(OC)cc2)C(=O)[C@@H]1CC(=O)NC	·	–	–	·	–	·	·	·	·
COc1ccc(CCC(=O)Nc2c(-c3ccc(N(C)C)cc3)[nH][nH]c2=O)cc1	·	–	–	·	14	·	–	–	–
CCSc1ccccc1C(=O)NCCc1ccccc1	–	–	–	–	–	–	·	·	·
Cc1cc(SCC(=O)N/N=C/c2ccc(O)c(O)c2)c(C)cc1Br	–	–	–	–	41	–	82	15	56
SMILES	IDE inh	CSN deneddyl inh	HNF4A DNA FP	TPT1 inh	Tb MetRS inh	IDE act	Tb MetRS conf	Jurkat tox	Tb MetRS inh FP
COc1cccc(C2c3[nH]c4ccccc4c3C[C@H]3C(=O)N(CCCCCO)CC(=O)N23)c1 (stereo not given in full)	–	–	–	–	10.0	–	21	–	–
c1ccc(CNc2ncnc3nc[nH]c23)cc1	–	–	–	–	–	–	·	·	·
O=C(NNC(=O)c1cc(-c2ccccc2)nc2ccccc12)Nc1cccc(Cl)c1	–	–	–	–	–	–	·	·	·
Nc1c(C(=O)O)sc2nc(-c3ccccc3)cc(-c3ccccc3)c12	–	–	–	–	–	–	·	·	·
COc1ccc(-c2nnc(SC(C(=O)c3c[nH]c4ccccc34)c3ccccc3)n2N)cc1OC (stereo not given)	–	–	–	–	16	–	28	–	18
Nc1c(Br)cc2c([nH]c(=O)c3ccccc32)c1Br	·	–	–	·	–	–	·	·	·
Cc1ccccc1OCCSCc1nc2ccccc2[nH]1	–	–	–	–	6.2	–	16.8	–	–
CCN1CCN(c2cc(C)c3cc(NC(=S)N4CCOCC4)ccc3n2)CC1	–	–	–	–	–	–	·	·	·
Cc1noc(NS(=O)(=O)c2ccc(NC(=O)CCCOc3ccc(Cl)cc3Cl)cc2)c1C	–	–	–	–	7.6	–	14	–	–
Nc1c(/C=C2/C=CC(=O)C(O)=C2)c(=O)nc2sc(CC(=O)N3CCCCC3)nn12	–	–	–	–	–	–	·	·	·
CCN(CC)CCNC(=O)c1ccc(NC(=O)c2ccc(-n3cncn3)c([N+](=O)[O-])c2)cc1	·	–	–	·	17	·	37	–	–
CC(C)(C)OC(=O)COc1ccc(/C=N/NC(=O)CN2CCCCC2)cc1	·	–	–	·	–	–	·	·	·
COc1cc(C2C(C#N)=C(N)Oc3cc(C)n(CC4CCCO4)c(=O)c32)cc2c1OCO2 (stereo not given)	·	–	–	·	78.2	–	–	–	–
COc1ccc2c(CC(=O)OCC(=O)Nc3ccc(C)cc3)coc2c1	–	–	–	·	9.8	–	25	–	–
COc1ccc2nc(C)cc(N3CCN(S(=O)(=O)c4ccccc4F)CC3)c2c1	–	–	–	·	–	–	·	·	·
CN1CC(=O)N2C(c3ccc(Cl)cc3)c3[nH]c4ccccc4c3C[C@H]2C1=O (stereo not given in full)	–	–	–	–	7.2	–	18	43	–
COc1ccc(CNC(=O)CSc2nnc3c(n2)[nH]c2ccc(OC)cc23)cc1	–	–	–	–	7.6	–	35.0	–	22.3
Cc1nc(SCC(=O)NCc2ccccc2)c2c(=O)n(C)c(=O)n(C)c2n1	–	–	–	–	5.6	–	–	–	–
O=C(NNC(=O)c1cc(-c2cccnc2)nc2ccccc12)Nc1ccc(Cl)cc1	–	–	–	–	20	–	31	–	22

Assay outcomes (PubChem)
